Results: ChEMBL document CHEMBL5104202, “Structure-Uptake Relationship Studies of Oxazolidinones in Gram-Negative ESKAPE Pathogens” (J Med Chem, 2022)
pIC50: −log10 of the molar value. Values after ≈ are worked out from the molar mass of the structure shown.

Tests used:
[1] = tested on: Pseudomonas aeruginosa; experiment: Antibacterial activity against efflux pump lacking Pseudomonas aeruginosa assessed as inhibition of bacterial growth; format: functional, organism-based
[2] = tested on: Escherichia coli; experiment: Antibacterial activity against Escherichia coli SQ110 incubated for 24 hrs by twofold serial dilution method; format: functional
Summary of the method: (§1)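 MICs by twofold serial dilution in 96-well plates from 10 mM DMSO stocks. Cultures grown in the indicated media; for E. coli, A. baumannii and P. aeruginosa, inducers were 0.1% arabinose, 1% arabinose and 0.1 mM IPTG respectively.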

[3] = tested on: Acinetobacter baumannii; experiment: Antibacterial activity against recombinant OM pore producing Acinetobacter baumannii assessed as inhibition of bacterial growth; format: functional, organism-based
[4] = tested on: Pseudomonas aeruginosa; experiment: Antibacterial activity against efflux pump lacking/recombinant OM pore producing Pseudomonas aeruginosa incubated for 24 hrs by twofold serial dilution method; format: functional; summary of the method: as §1
[5] = tested on: Klebsiella aerogenes; experiment: Antibacterial activity against multidrug resistant Klebsiella aerogenes ATCC13048 assessed as inhibition of bacterial growth incubated for 24 hrs in M9-MOPS medium by twofold serial dilution method; format: functional
[6] = tested on: Klebsiella pneumoniae; experiment: Antibacterial activity against multidrug resistant Klebsiella pneumoniae ATCC43816 assessed as inhibition of bacterial growth incubated for 24 hrs in M9-MOPS medium by twofold serial dilution method; format: functional
[7] = tested on: Pseudomonas aeruginosa; experiment: Antibacterial activity against efflux pump lacking/recombinant OM pore producing Pseudomonas aeruginosa assessed as inhibition of bacterial growth; format: functional, organism-based
[8] = tested on: Acinetobacter baumannii; experiment: Antibacterial activity against multidrug resistant Acinetobacter baumannii AYE assessed as inhibition of bacterial growth incubated for 24 hrs in M9-MOPS medium by twofold serial dilution method; format: functional
[9] = tested on: Acinetobacter baumannii; experiment: Antibacterial activity against multidrug resistant Acinetobacter baumannii Ab5075 assessed as inhibition of bacterial growth incubated for 24 hrs in MHI medium by twofold serial dilution method; format: functional
[10] = tested on: Acinetobacter baumannii; experiment: Antibacterial activity against efflux pump lacking Acinetobacter baumannii assessed as inhibition of bacterial growth; format: functional, organism-based
[11] = tested on: Klebsiella pneumoniae; experiment: Antibacterial activity against multidrug resistant Klebsiella pneumoniae ATCC43816 assessed as inhibition of bacterial growth incubated for 24 hrs in MHI medium by twofold serial dilution method; format: functional
[12] = tested on: Pseudomonas aeruginosa; experiment: Antibacterial activity against wild type Pseudomonas aeruginosa assessed as inhibition of bacterial growth; format: functional, organism-based
[13] = tested on: Klebsiella pneumoniae; experiment: Antibacterial activity against multidrug resistant Klebsiella pneumoniae ATCC13883 assessed as inhibition of bacterial growth incubated for 24 hrs in M9-MOPS medium by twofold serial dilution method; format: functional
[14] = tested on: Pseudomonas aeruginosa; experiment: Antibacterial activity against recombinant OM pore producing Pseudomonas aeruginosa assessed as inhibition of bacterial growth; format: functional, organism-based
[15] = tested on: Acinetobacter baumannii; experiment: Antibacterial activity against multidrug resistant Acinetobacter baumannii Ab5075 assessed as inhibition of bacterial growth incubated for 24 hrs in M9-MOPS medium by twofold serial dilution method; format: functional
[16] = tested on: Escherichia coli; experiment: Antibacterial activity against Escherichia coli SQ110 DTC incubated for 24 hrs by twofold serial dilution method; format: functional; summary of the method: as §1
[17] = tested on: Escherichia coli; experiment: Antibacterial activity against efflux pump lacking/recombinant OM pore producing Escherichia coli incubated for 24 hrs by twofold serial dilution method; format: functional
Summary of the method: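 E. coli efflux-knockout/hyperporinated strain grown in M9 medium with 50 mM MOPS (pH 7.2) and 0.2% xylose. OM pore induced with 0.1% arabinose. Compounds come from 10 mM DMSO stocks and are twofold serially diluted in 96-well plates.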

[18] = tested on: Pseudomonas aeruginosa; experiment: Antibacterial activity against multidrug resistant Pseudomonas aeruginosa BAA 2109 assessed as inhibition of bacterial growth incubated for 24 hrs in MHI medium by twofold serial dilution method; format: functional
[19] = tested on: Pseudomonas aeruginosa; experiment: Antibacterial activity against multidrug resistant Pseudomonas aeruginosa BAA 2109 assessed as inhibition of bacterial growth incubated for 24 hrs in […] medium by twofold serial dilution method; format: functional
[20] = tested on: Escherichia coli; experiment: Antibacterial activity against Escherichia coli SQ110 DTC G2032A incubated for 24 hrs by twofold serial dilution method; format: functional
Summary of the method: (§2)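 E. coli SQDTC (TolC-deficient, single rRNA operon) carrying LZD-resistant 23S rRNA substitutions. Compounds come from 10 mM DMSO stocks and are twofold serially diluted in 96-well plates.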

[21] = tested on: Klebsiella aerogenes; experiment: Antibacterial activity against multidrug resistant Klebsiella […] assessed as inhibition of bacterial growth incubated for 24 hrs in MHI medium by twofold serial dilution method; format: functional
[22] = tested on: Escherichia coli; experiment: Antibacterial activity against recombinant OM pore producing Escherichia coli assessed as inhibition of bacterial growth; format: functional, organism-based
[23] = tested on: Klebsiella pneumoniae; experiment: Antibacterial activity against multidrug resistant Klebsiella pneumoniae ATCC13883 assessed as inhibition of bacterial growth incubated for 24 hrs in MHI medium by twofold serial dilution method; format: functional
[24] = tested on: Escherichia coli; experiment: Antibacterial activity against wild type Escherichia coli assessed as inhibition of bacterial growth; format: functional, organism-based
[25] = tested on: Escherichia coli; experiment: Antibacterial activity against efflux pump lacking Escherichia coli assessed as inhibition of bacterial growth; format: functional, organism-based
[26] = tested on: Acinetobacter baumannii; experiment: Antibacterial activity against multidrug resistant Acinetobacter baumannii AYE assessed as inhibition of bacterial growth incubated for 24 hrs in MHI medium by twofold serial dilution method; format: functional
[27] = tested on: Escherichia coli; experiment: Antibacterial activity against Escherichia coli SQ110 DTC C2610A incubated for 24 hrs by twofold serial dilution method; format: functional; summary of the method: as §2
[28] = tested on: Pseudomonas aeruginosa; experiment: Antibacterial activity against multidrug resistant Pseudomonas aeruginosa BAA 2108 assessed as inhibition of bacterial growth incubated for 24 hrs in M9-MOPS medium by twofold serial dilution method; format: functional
[29] = tested on: Acinetobacter baumannii; experiment: Antibacterial activity against efflux pump lacking/recombinant OM pore producing Acinetobacter baumannii assessed as inhibition of bacterial growth; format: functional, organism-based
[30] = tested on: Acinetobacter baumannii; experiment: Antibacterial activity against efflux pump lacking/recombinant OM pore producing Acinetobacter baumannii incubated for 24 hrs by twofold serial dilution method; format: functional; summary of the method: as §1
[31] = tested on: Escherichia coli; experiment: Antibacterial activity against efflux pump lacking/recombinant OM pore producing Escherichia coli assessed as inhibition of bacterial growth; format: functional, organism-based
[32] = tested on: Pseudomonas aeruginosa; experiment: Antibacterial activity against multidrug resistant Pseudomonas aeruginosa BAA 2108 assessed as inhibition of bacterial growth incubated for 24 hrs in MHI medium by twofold serial dilution method; format: functional
[33] = tested on: Acinetobacter baumannii; experiment: Antibacterial activity against wild type Acinetobacter baumannii assessed as inhibition of bacterial growth; format: functional, organism-based
[34] = tested on: Klebsiella pneumoniae; experiment: Antibacterial activity against multidrug resistant Klebsiella pneumoniae ATCC43816 assessed as inhibition of bacterial growth incubated for 24 hrs in MHI medium by twofold serial dilution method; details: ATCC43816, 24 h
[35] = tested on: Staphylococcus aureus; experiment: Antibacterial activity against Staphylococcus aureus ATCC 25923 incubated for 24 hrs by twofold serial dilution method; format: functional; summary of the method: as §1

SMILES | pIC50 [1] | MIC [2] [µM] | pIC50 [3] | MIC [4] [µM] | MIC [5] [µM] | MIC [6] [µM] | pIC50 [7] | MIC [8] [µM] | MIC [9] [µM] | pIC50 [10] | MIC [11] [µM] | pIC50 [12] | MIC [13] [µM] | pIC50 [14] | MIC [15] [µM] | MIC [16] [µM] | MIC [17] [µM] | MIC [18] [µM] | MIC [19] [µM] | MIC [20] [µM] | other results
NCc1ccc(-c2ccc(N3C[C@H](CO)OC3=O)cc2F)cc1O | 5.66 | > 100 | 4.42 | 6.25 | 12.5 (≈ 4.15 µg/mL) | 100 (≈ 33.2 µg/mL) | 6.70 | > 200 | > 200 | 4.81 | > 200 | 4.25 | 50 (≈ 16.6 µg/mL) | 4.39 | > 200 | 25 (≈ 8.31 µg/mL) | 50 | > 200 | > 200 | 100 (≈ 33.2 µg/mL) | MIC [21]: 200 µM (≈ 66.5 µg/mL); pIC50 [22]: 4.63; MIC [23]: > 200 µM; pIC50 [24]: 4.18; pIC50 [25]: 5.00; MIC [26]: > 200 µM; MIC [27]: 50 µM (≈ 16.6 µg/mL); MIC [28]: > 200 µM; pIC50 [29]: 4.81; MIC [30]: 25 µM; pIC50 [31]: 4.99; MIC [32]: > 200 µM; pIC50 [33]: 4.42
C[n+]1ccc(-c2ccc(-c3ccc(N4C[C@H](CO)OC4=O)cc3F)cc2)cc1 | < 4.00 | > 100 | 5.00 | 12.5 | 50 | > 200 | < 4.00 | > 200 | > 200 | 4.19 | > 200 | < 4.00 | 100 | < 4.00 | 200 | 3.12 | 12.5 | > 200 | > 200 | 25 | pIC50 [22]: 5.77; MIC [23]: > 200 µM; pIC50 [24]: 4.81; MIC [34]: > 200 µM; pIC50 [25]: 6.30; MIC [26]: > 200 µM; MIC [27]: 12.5 µM; MIC [28]: > 200 µM; pIC50 [29]: 4.97; MIC [35]: 12.5 µM; MIC [30]: 50 µM; pIC50 [31]: 6.30; MIC [32]: > 200 µM; pIC50 [33]: < 4.00
NCc1ccc(-c2ccc(N3C[C@H](CO)OC3=O)cc2F)cc1 | 5.48 | > 100 | 4.84 | 12.5 | 100 (≈ 31.6 µg/mL) | 200 (≈ 63.3 µg/mL) | 5.09 | > 200 | > 200 | 4.75 | > 200 | 4.64 | 100 (≈ 31.6 µg/mL) | 4.58 | > 200 | 50 (≈ 15.8 µg/mL) | > 100 | > 200 | > 200 | 100 (≈ 31.6 µg/mL) | pIC50 [22]: 5.59; MIC [23]: > 200 µM; pIC50 [24]: 4.74; MIC [34]: > 200 µM; pIC50 [25]: 5.77; MIC [26]: > 200 µM; MIC [27]: 50 µM (≈ 15.8 µg/mL); MIC [28]: > 200 µM; pIC50 [29]: 5.09; MIC [35]: 6.25 µM (≈ 1.98 µg/mL); MIC [30]: 25 µM; pIC50 [31]: 5.59; MIC [32]: > 200 µM; pIC50 [33]: 4.26
